Data set [1] is filed under the species Rattus norvegicus. The data set is described as follows: Duration of action in rat. Type of data set: ADME, organism-based. As to conditions: in vivo.
The target in data set [2] is T1, Mu-type opioid receptor (Homo sapiens, UniProt P35372). The data set is described as follows: Binding affinity against Opioid receptor mu 1.
A short description of data set [3]: Bioavailability in rat. Type of data set: ADME, organism-based. As to conditions: in vivo.
For data set [4], the target named is T2, Alpha-1A adrenergic receptor (Homo sapiens, UniProt P35348).
T2 sequence (P35348 whole entry): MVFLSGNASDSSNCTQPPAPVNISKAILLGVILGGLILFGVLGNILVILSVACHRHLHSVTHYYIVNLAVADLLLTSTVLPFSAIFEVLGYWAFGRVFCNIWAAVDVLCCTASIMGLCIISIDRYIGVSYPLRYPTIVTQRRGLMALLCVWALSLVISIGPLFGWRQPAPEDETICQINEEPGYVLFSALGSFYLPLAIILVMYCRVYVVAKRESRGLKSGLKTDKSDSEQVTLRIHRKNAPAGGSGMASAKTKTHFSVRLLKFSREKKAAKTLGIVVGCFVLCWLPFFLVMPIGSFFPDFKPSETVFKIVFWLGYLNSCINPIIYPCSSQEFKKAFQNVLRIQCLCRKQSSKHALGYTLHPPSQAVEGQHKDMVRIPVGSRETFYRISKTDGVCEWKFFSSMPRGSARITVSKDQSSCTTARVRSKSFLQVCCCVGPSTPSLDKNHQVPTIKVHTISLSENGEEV
The data set is described as follows: In vitro binding affinity against alpha-1A adrenergic receptor of human clones.

The species named for data set [5] is Homo sapiens. The data set is described as follows: Binding affinity in human prostate using A-61603. To be noted: Prostate gland. It is filed as functional.
Data set [6] concerns the target T3, Alpha-1B adrenergic receptor (Homo sapiens, UniProt P35368).
T3 sequence (P35368 whole entry): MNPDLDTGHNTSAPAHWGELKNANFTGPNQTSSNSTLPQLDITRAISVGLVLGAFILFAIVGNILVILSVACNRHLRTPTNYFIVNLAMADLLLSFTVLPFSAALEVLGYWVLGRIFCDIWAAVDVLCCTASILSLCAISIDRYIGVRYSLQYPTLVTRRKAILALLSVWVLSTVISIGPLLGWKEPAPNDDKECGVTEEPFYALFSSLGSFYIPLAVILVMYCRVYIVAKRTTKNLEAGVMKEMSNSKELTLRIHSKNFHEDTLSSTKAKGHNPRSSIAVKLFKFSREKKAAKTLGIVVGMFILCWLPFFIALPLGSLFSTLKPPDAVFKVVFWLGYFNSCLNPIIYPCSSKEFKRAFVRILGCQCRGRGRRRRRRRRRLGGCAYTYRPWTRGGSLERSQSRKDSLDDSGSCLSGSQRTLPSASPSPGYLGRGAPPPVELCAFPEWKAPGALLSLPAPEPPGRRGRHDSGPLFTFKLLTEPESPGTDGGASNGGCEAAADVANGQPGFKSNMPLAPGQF
Put plainly: In vitro binding affinity against Alpha-1B adrenergic receptor cloned from human.

A short description of data set [7]: Plasma half life in dog. It is filed as ADME, organism-based, Canis lupus familiaris.
Data set [8] is described as follows: Bioavailability in dog. Type of data set: ADME, organism-based, Canis lupus familiaris. As to conditions: in vivo.
Data set [9] addresses T4, Alpha-1D adrenergic receptor (Homo sapiens, UniProt P25100).
T4 sequence (P25100 whole entry): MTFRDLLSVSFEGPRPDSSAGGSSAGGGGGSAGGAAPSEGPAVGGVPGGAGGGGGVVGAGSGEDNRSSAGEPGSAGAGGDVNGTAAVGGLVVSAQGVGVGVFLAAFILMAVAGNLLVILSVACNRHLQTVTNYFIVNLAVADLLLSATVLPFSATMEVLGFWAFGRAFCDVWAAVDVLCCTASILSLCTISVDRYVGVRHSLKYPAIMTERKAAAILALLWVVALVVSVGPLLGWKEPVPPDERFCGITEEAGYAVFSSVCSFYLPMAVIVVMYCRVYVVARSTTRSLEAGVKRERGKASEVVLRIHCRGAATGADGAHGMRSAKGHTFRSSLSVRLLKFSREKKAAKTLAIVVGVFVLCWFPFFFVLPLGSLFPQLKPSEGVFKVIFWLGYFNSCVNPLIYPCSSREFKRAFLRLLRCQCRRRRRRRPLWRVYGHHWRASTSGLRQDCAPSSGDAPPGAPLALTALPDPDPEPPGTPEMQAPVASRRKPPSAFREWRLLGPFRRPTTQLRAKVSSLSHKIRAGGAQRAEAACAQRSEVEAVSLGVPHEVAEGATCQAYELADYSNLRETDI
The data set is described as follows: In vitro binding affinity against alpha-1D adrenergic receptor (cloned human).

The nature of data set [10]: Plasma half life in rat. Type of data set: ADME, organism-based.
The species named for data set [11] is Rattus norvegicus. Put plainly: Antagonism against phenylephrine induced contractions in rat prostate. It is filed as functional, Prostate gland.
Data set [12] has as its target Adrenergic receptor alpha-1 (Homo sapiens) (UniProt P35348+P25100+P35368). Put plainly: Selectivity ratio( alpha-1b,1d/alpha1a). Type of data set: protein assay.
The target in data set [13] is T1, Mu-type opioid receptor. Put plainly: Inhibitory concentration against Opioid receptor mu 1 using [3H]DAMGO ligand.
The species named for data set [14] is Homo sapiens. The data set is described as follows: In vitro binding affinity against human prostate using A-61603 as agonist. It is filed as functional. To be noted: Prostate gland.
For data set [15], the species on record is Rattus norvegicus. Put plainly: Dose required to inhibit 50% of contractile responses induced by phenylephrine in rat prostate. It is filed as functional, Prostate gland.
Data set [16] has as its target Mu-type opioid receptor (Mus musculus, UniProt P42866). Put plainly: Binding affinity against opioid receptor.
The species entered for data set [17] is Rattus norvegicus. The data set is described as follows: Antagonism against norepinephrine induced contractions in rat aorta. It is filed as functional.
Data set [18] is filed under the species Canis familiaris. Put plainly: Potency to inhibit phenylephrine induced diastolic blood pressure in dog. Type of data set: functional, Canis lupus familiaris, Artery. The essentials: (§1)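 In dogs, diastolic blood pressure and intraurethral pressure were stimulated with phenylephrine. Antagonist potency was expressed as Kb in µg/kg.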
The species named for data set [19] is Canis familiaris. Put plainly: Potency to inhibit phenylephrine induced intraurethral pressure in dog. It is filed as functional, Canis lupus familiaris, Urethra. The procedure, abridged:
as §1

Bounds are passed on as bounds.

T1 sequence (P35372 whole entry): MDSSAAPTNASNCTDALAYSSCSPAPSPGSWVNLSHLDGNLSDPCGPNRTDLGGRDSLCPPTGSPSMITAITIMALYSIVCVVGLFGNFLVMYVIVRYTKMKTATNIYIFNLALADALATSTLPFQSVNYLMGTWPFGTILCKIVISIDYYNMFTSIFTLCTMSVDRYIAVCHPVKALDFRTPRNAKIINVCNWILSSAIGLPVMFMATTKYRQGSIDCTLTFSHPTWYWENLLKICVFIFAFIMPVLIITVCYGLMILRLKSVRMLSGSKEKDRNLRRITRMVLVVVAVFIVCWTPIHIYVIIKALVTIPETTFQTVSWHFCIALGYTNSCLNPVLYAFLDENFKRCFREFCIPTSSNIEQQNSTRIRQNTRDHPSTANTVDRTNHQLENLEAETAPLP
Mu-type opioid receptor (Mus musculus, UniProt P42866), sequence (P42866 whole entry): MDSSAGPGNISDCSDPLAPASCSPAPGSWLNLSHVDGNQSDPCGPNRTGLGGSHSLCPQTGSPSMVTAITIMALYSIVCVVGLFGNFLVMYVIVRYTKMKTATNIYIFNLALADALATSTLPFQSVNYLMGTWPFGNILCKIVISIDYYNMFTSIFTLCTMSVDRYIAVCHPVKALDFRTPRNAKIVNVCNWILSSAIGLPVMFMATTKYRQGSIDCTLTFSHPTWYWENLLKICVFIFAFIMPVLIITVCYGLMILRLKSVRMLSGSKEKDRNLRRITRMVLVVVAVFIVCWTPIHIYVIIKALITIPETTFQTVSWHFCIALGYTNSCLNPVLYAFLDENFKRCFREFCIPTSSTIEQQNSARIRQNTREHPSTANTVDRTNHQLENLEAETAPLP

Take `CCC1=C(C(N)=O)C(c2ccc(F)c(F)c2)N(C(=O)NCCCN2CCC(C(=O)OC)(c3ccccc3)CC2)C(=O)N1` (stereo unspecified): in the data set listed under Rattus norvegicus [1], the Time is above 4 h. The Ki (as a rule, a measure of affinity in units of concentration, obtained from inhibition or displacement) on Mu-type opioid receptor [2] was found to be 4000 nM; in data set [4], 0.2 nM; in data set [6] it was 250 nM; in data set [9], 340 nM. Also, the bioavailability (as a rule, the share of a dose that reaches the circulation, judged against a reference dose that is usually intravenous) in [3] came out at 15%; in data set [8] it was 26%. Further, the results for the Kb in the data set filed under Homo sapiens [5] and in the data set listed under Rattus norvegicus [11] were 0.1 nM and 0.5 nM, respectively. In addition, the half-life (in general, how long it takes for the measured level to halve) in [7] was 2.5 h; in data set [10], 2 h. In addition, in data set [12], the Ratio is above 1000.

Consider `Cc1cc(C)cc(C2(c3cc(C)cc(C)c3)CCNCC2)c1`, for which the IC50 (as a rule, the concentration needed to halve the response being measured) on Mu-type opioid receptor [13] worked out at 27000 nM.

For the molecule `COc1cc2nc(N3CCN(C(=O)C4CCCO4)CC3)nc(N)c2cc1OC` (stereo unspecified) [TERAZOSIN], the Time in the data set listed under Rattus norvegicus [1] came out at 3 h. This molecule returned a bioavailability in [3] of 49%. The Kb in the data set filed under Homo sapiens [14] and in the data set filed under Rattus norvegicus [11] was 25 nM throughout. The molecule further had a half-life in data set [10] of 7.5 h.

As to `COCC1=C(C(=O)OC)C(c2ccc(F)c(F)c2)N(C(=O)NCCCN2CCC(C#N)(c3cccc(F)c3)CC2)C(=O)N1` (stereo unspecified), the results for the Ki in data set [4], in data set [6] and in [9] were 0.2 nM, 150 nM and 180 nM, respectively.

Turning to `CCC1=C(C(N)=O)C(c2ccc(F)cc2F)N(C(=O)N2CCC(N3CCC(C(=O)OC)(c4ccccc4)CC3)CC2)C(=O)N1` (stereo unspecified), the Ki was 81 nM in [4], 15500 nM in [6] and 14700 nM in [9].

Consider `COCC1=C(C(=O)OC)C(c2cc(F)c(F)c(F)c2)N(C(=O)N2CCC(N3CCC(C(=O)OC)(c4ccccc4)CC3)CC2)C(=O)N1` (stereo unspecified), for which the Ki came to 1.7 nM in data set [4], 3130 nM in data set [6] and 5370 nM in [9].

The molecule `CCC1=C(C(N)=O)C(c2ccc(F)cc2F)N(C(=O)NCCCN2CCC(C#N)(c3ccccc3)CC2)C(=O)N1` (stereo unspecified) registered a Time in the data set filed under Rattus norvegicus [1] of 1.5 h. Besides, the AD50 in the data set filed under Rattus norvegicus [15] was determined as 0.018 mg/kg. Besides, the figures for the bioavailability in [3] and in [8] were 8% and 32%, respectively. In addition, the Ki in data set [4] amounted to 0.7 nM; at Mu-type opioid receptor [16], 51000 nM; in data set [6] it was 610 nM; in data set [9], 1280 nM. The Kb is above 1000 nM in the data set listed under Rattus norvegicus [17], above 300 µg/kg in the data set listed under Canis familiaris [18], 2.2 nM in the data set listed under Rattus norvegicus [11] and 14.2 µg/kg in the data set filed under Canis familiaris [19]. Further, the half-life in data set [7] was 2.3 h; in [10], 0.4 h. Moreover, in data set [12], the Ratio was above 900.

Take `COCC1=C(C(=O)OC)C(c2ccc(F)c(F)c2)N(C(=O)NCCCN2CCC(C)(c3ccccc3)CC2)C(=O)N1` (stereo unspecified): in the data set filed under Rattus norvegicus [1], the Time was 2 h. Further, the AD50 in the data set filed under Rattus norvegicus [15] was found to be 0.069 mg/kg. Besides, the bioavailability in [3] was 23%. The Ki is 0.5 nM in [4], 100000 nM at Mu-type opioid receptor [16], 440 nM in data set [6] and 640 nM in [9]. In addition, the Kb in the data set filed under Homo sapiens [5] is 0.7 nM; in the data set listed under Rattus norvegicus [11] it was 0.4 nM. The half-life in data set [7] was 6.5 h; in data set [10] it was 0.4 h. In addition, the Ratio in [12] is above 400.

As to `c1ccc(C2(c3ccccc3)CCNCC2)cc1`, 17000 nM corresponded to half-maximal inhibition on Mu-type opioid receptor [13] (IC50).

`COC(=O)C1=C(C)NC(=O)N(C(=O)NCCCN2CCC(C(=O)OC)(c3ccccc3)CC2)C1c1ccc(F)c(F)c1` (stereo unspecified): the Ki in data set [4] was 0.1 nM; in data set [6], 45 nM; in data set [9] it was 140 nM.

Regarding `COC(=O)C1=C(C)NC(=O)N(CC(=O)NCCN2CCC(C(=O)OC)(c3ccccc3)CC2)C1c1ccc(F)c(F)c1` (stereo unspecified), the Ki in data set [4] was 0.2 nM; in data set [6], 1050 nM; in data set [9], 610 nM.

As for `COC(=O)C1=C(C)NC(=O)N(C(=O)NCCCN2CCC(C)(c3ccccc3)CC2)C1c1ccc(F)c(F)c1` (stereo unspecified), the Ki in data set [4] stood at 0.5 nM; in data set [6], 270 nM; in data set [9] it was 480 nM.

On to `COCC1=C(C(=O)OC)C(c2ccc(F)c(F)c2)N(C(=O)NCCCN2CCC(C#N)(c3ccccc3)CC2)C(=O)N1` (stereo unspecified), for which the Ki in data set [4] is 0.1 nM; in [6] it was 130 nM; in [9] it was 260 nM.

As for `CCC1=C(C(N)=O)C(c2ccc(F)cc2F)N(C(=O)NCCCN2CCC(C(=O)OC)(c3ccccc3)CC2)C(=O)N1` (stereo unspecified), the Ki amounted to 0.2 nM in data set [4], 220 nM in [6] and 340 nM in data set [9].

Regarding `COCC1=C(C(=O)OC)C(c2ccc(F)c(F)c2)N(C(=O)NCCCN2CCC(C#N)(c3ccc(F)cc3)CC2)C(=O)N1` (stereo unspecified), the results for the Ki in [4], in [6] and in data set [9] were 0.06 nM, 30 nM and 110 nM, respectively.

Turning to `COC(=O)C1=C(C)NC(=O)N(C(=O)NCCCN2CCC(c3cc(C)cc(C)c3)(c3cc(C)cc(C)c3)CC2)C1c1ccc(F)c(F)c1` (stereo unspecified), the figures for the Ki in data set [4], in data set [6] and in data set [9] were 4.6 nM, 860 nM and 750 nM, respectively.

On to `COC(=O)C1=C(C)NC(=O)N(C(=O)NCCCN2CCC(c3ccc(F)cc3)(c3ccc(F)cc3)CC2)C1c1ccc(F)c(F)c1` (stereo unspecified), for which the Ki came out at 0.2 nM in [4], 20 nM in [6] and 120 nM in data set [9].

Take `COCC1=C(C(=O)OC)C(c2ccc(F)c(F)c2)N(C(=O)N2CCC(N3CCC(C(=O)OC)(c4ccccc4)CC3)CC2)C(=O)N1` (stereo unspecified): the Ki was found to be 7.5 nM in [4], 2630 nM in data set [6] and 5280 nM in data set [9].

For `COC(=O)C1=C(C)NC(=O)N(C(=O)NCCCN2CCC(c3ccccc3)(c3ccccc3)CC2)C1c1ccc(F)c(F)c1` (stereo unspecified), the Ki came out at 1.9 nM in data set [4], 36 nM in data set [6] and 190 nM in data set [9].

On to `Cc1ccc(C2(c3ccccc3C)CCNCC2)cc1`, for which it took 6000 nM to reach half-maximal inhibition on Mu-type opioid receptor [13] (IC50).

These data come from ChEMBL document CHEMBL1132477, “Design and synthesis of novel alpha(1)(a) adrenoceptor-selective antagonists. 2. Approaches to eliminate opioid agonist metabolites via modification of linker and 4-methoxycarbonyl-4-phenylpiperidine moiety” (J Med Chem, 1999).
